The target of data set [1] is T1, Fatty-acid amide hydrolase 1 (Homo sapiens) (UniProt O00519).
T1 sequence (whole entry): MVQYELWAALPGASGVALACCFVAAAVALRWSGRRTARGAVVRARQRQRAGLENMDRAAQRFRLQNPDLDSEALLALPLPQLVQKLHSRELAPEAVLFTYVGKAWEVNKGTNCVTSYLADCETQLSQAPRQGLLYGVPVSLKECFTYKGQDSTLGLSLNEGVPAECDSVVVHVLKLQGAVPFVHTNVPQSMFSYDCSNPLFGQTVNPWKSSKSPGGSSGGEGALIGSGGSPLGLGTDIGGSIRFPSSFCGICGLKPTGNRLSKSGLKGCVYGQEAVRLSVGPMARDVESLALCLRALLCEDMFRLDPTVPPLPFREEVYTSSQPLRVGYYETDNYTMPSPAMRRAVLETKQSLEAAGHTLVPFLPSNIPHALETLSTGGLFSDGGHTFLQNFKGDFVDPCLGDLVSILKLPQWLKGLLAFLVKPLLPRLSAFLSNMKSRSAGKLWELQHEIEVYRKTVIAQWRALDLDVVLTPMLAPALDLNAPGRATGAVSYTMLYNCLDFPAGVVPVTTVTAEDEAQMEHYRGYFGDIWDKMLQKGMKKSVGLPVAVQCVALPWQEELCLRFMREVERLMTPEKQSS
In words: Irreversible binding affinity to FAAH (unknown origin) assessed as lack of enzymatic activity at 120 nM at room temperature after 24 hrs by dialysis assay. An outline of the steps:
(§1)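 Enzyme with inhibitor was dialysed for 24 h (overnight), in parallel at 4 °C and at room temperature. FAAH activity was measured before and after dialysis and expressed as % activity of vehicle control. Lack of recovered activity after dialysis was read as irreversible binding. Reference inhibitors were a reversible binder and a slow-off substrate.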

Data set [2] deals with T1, Fatty-acid amide hydrolase 1 (Homo sapiens). Kind of data set: Irreversible binding affinity to FAAH (unknown origin) assessed as lack of enzymatic activity at 120 nM at 4 degC after 24 hrs by dialysis assay. An outline of the steps:
as §1

The target is the same in data set [3]. Kind of data set: Irreversible binding affinity to FAAH (unknown origin) assessed as lack of enzymatic activity at 100 nM at room temperature after 24 hrs by dialysis assay. An outline of the steps:
as §1

Data set [4] shares this target. Kind of data set: Irreversible binding affinity to FAAH (unknown origin) assessed as lack of enzymatic activity at 100 nM at 4 degC after 24 hrs by dialysis assay. The method in brief:
as §1

Data set [5] has as its system Rattus norvegicus. Kind of data set: Analgesic activity in rat Chung model of neuropathic pain at 20 mg/kg, po. The data set is classed as functional, organism-based. Also on record: dose 20 mg/kg. An outline of the steps:
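Rats dosed orally at 20 mg/kg in water (vehicle water, 2 mL/kg); n=6 per group; positive control dosed p.o. at 60 mg/kg (n=3); significance assessed overall at p < 0.05.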

For data set [6], the system named is Rattus norvegicus. In words: Ex vivo inhibition of FAAH in Sprague-Dawley rat assessed as residual activity at 20 mg/kg, po after 0.5 to 4 hrs. The data set is classed as functional. An outline of the steps:
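Oral 20 mg/kg in water, n=3 rats; brains taken at 30 min, 1 h and 4 h post-dose and ex vivo FAAH activity expressed as % of vehicle control; AEA, OEA and PEA levels measured at 4 h versus controls.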

Another data set has as its system Brain. Kind of data set: Drug uptake in Sprague-Dawley rat brain at 20 mg/kg, po. Format: ADME, organism-based. Also noted: dose 20 mg/kg, route oral. The conditions noted are these: in vivo. The method in brief: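 Single 20 mg/kg oral dose in water, n=3 rats; brain and plasma compound levels (µM) measured over 0–4 h post-dose.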
The target in data set [7] is T2, Fatty-acid amide hydrolase 1 (Rattus norvegicus, UniProt P97612).
T2 sequence (P97612 whole entry): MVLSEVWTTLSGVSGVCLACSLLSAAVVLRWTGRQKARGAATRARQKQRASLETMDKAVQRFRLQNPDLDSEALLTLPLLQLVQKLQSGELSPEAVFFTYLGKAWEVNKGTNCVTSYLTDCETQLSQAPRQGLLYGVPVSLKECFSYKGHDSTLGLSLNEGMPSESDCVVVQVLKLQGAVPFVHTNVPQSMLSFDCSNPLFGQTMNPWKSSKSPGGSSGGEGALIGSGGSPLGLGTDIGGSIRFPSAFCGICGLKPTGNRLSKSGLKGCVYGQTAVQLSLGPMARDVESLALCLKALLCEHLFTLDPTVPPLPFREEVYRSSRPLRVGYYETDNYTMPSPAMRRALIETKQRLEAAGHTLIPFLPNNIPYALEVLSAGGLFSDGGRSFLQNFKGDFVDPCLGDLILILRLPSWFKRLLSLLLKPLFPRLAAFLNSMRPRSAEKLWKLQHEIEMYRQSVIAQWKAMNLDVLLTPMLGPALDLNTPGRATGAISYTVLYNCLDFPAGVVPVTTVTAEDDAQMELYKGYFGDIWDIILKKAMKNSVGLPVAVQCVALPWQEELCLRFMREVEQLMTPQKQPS
Kind of data set: Inhibition of rat FAAH after 60 mins. An outline of the steps:
(§2)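 Enzyme preincubated with compound for 60 min before activity read-out; values n ≥ 3 ± SEM.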

For data set [8], the target named is T3, Fatty-acid amide hydrolase 1 (Homo sapiens, UniProt O00519).
T3 sequence (O00519 whole entry): T1 sequence (whole entry)
In words: Inhibition of human FAAH after 60 mins. The method in brief: as §2

The subject of data set [9] is Rattus norvegicus. Kind of data set: Ex vivo inhibition of FAAH in Sprague-Dawley rat assessed as increase in OEA level at 20 mg/kg, po after 4 hrs relative to control; values are per cent of control.
The subject of data set [10] is Rattus norvegicus. In words: Ex vivo inhibition of FAAH in Sprague-Dawley rat assessed as increase in PEA level at 20 mg/kg, po after 4 hrs relative to control; values are per cent of control.
Data set [11] concerns Rattus norvegicus. In words: Ex vivo inhibition of FAAH in Sprague-Dawley rat assessed as increase in AEA level at 20 mg/kg, po after 4 hrs relative to control; values are per cent of control.

Active and inactive are the calls of the source. The rule behind the calls is not given here.

The results in this text go back to ChEMBL document CHEMBL3112557, “Heteroarylureas with spirocyclic diamine cores as inhibitors of fatty acid amide hydrolase” (Bioorg Med Chem Lett, 2014).

`O=C(Nc1cnccc1Cl)N1CC2(CCN(Cc3cccc(Oc4ccc(Cl)cc4)c3)CC2)C1`: the outcome (in data set [1]; in data set [2]; in data set [3]; in data set [4]; with Rattus norvegicus [5]) was Active. Moreover, the Activity in the data set on Rattus norvegicus [6] is <10%. In addition, in the data set on Brain, the Drug uptake entry was “Active”. For the same compound, the IC50 in [7] is 9 nM; in data set [8] it was 8 nM. The level, % of control at 20 mg/kg in the data set on Rattus norvegicus [9] came out at 500%; in the data set on Rattus norvegicus [10], 700%; in the data set on Rattus norvegicus [11] it was 150%.
